In ChEMBL document CHEMBL1914454, “Novel N-linked aminopiperidine inhibitors of bacterial topoisomerase type II: broad-spectrum antibacterial agents with reduced hERG activity” (J Med Chem, 2011):
Values after ≈ are worked out from the molar mass of the structure shown.

Legend:
[1] = system: Streptococcus pneumoniae; experiment: Antibacterial activity against penicillin-susceptible Streptococcus pneumoniae D39 after 18 to 24 hrs by broth microdilution method; type: functional
Method in brief: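 CLSI broth microdilution in 2.2% (w/v) Mueller Hinton broth with 0.65% (v/v) lysed horse blood. Compounds diluted from DMSO to 2% DMSO final, 11 doubling dilutions from 64 to 0.06 μg/mL. Incubated at 35 °C for 18−24 h; read at 620 nm.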

[2] = system: Staphylococcus aureus; experiment: Antibacterial activity against methicillin-susceptible Staphylococcus aureus after 18 to 24 hrs by broth microdilution method; type: functional
Method in brief: (§1)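 Broth microdilution following CLSI guidelines in Mueller Hinton broth. Compounds in DMSO, diluted to 2% DMSO final, 11 doubling dilutions from 64 to 0.06 μg/mL. Incubated at 35 °C for 18−24 h; growth read by absorbance at 620 nm.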

[3] = system: Pseudomonas aeruginosa; experiment: Antibacterial activity against Pseudomonas aeruginosa PAO1 after 18 to 24 hrs by broth microdilution method; type: functional; method in brief: as §1
[4] = system: Escherichia coli; experiment: Antibacterial activity against Escherichia coli W3110 after 18 to 24 hrs by broth microdilution method; type: functional; details: K-12 substr. W3110; method in brief: as §1
[5] = Octanol-phosphate buffer partition coefficient, log D of the compound at pH 7.4 by LC/MS/UV analysis
[6] = Clearance in Wistar Han rat at 3 mg/kg, iv; type: ADME, organism-based; design: dose 3 mg/kg, route intravenous; details: in vivo
Method in brief: (§2)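 Groups of three Wistar Han rats got a 3 mg/kg iv bolus via a cannulated jugular vein. Serial whole-blood samples were taken at time intervals, and compound in plasma was quantified by LC–MS/MS. Parameters were estimated by a noncompartmental model.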

[7] = Volume of distribution in Wistar Han rat at 3 mg/kg, iv; type: ADME, organism-based; design: dose 3 mg/kg, route intravenous; details: in vivo; method in brief: as §2
[8] = Half life in Wistar Han rat at 3 mg/kg, iv; type: ADME, organism-based; design: dose 3 mg/kg, route intravenous; details: in vivo; method in brief: as §2
[9] = AUC in Wistar Han rat at 3 mg/kg, iv; type: ADME, organism-based; design: dose 3 mg/kg, route intravenous; details: plasma; method in brief: as §2
[10] = Clearance in Beagle dog at 3 mg/kg, iv; type: ADME, organism-based, Canis lupus familiaris; design: dose 3 mg/kg, route intravenous; details: in vivo
Method in brief: (§3)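 Plasma was sampled from 0 to 24 h and drug measured by LC–MS/MS. Parameters came from noncompartmental analysis.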

[11] = Volume of distribution in Beagle dog at 3 mg/kg, iv; type: ADME, organism-based, Canis lupus familiaris; design: dose 3 mg/kg, route intravenous; details: in vivo; method in brief: as §3
[12] = Half life in Beagle dog at 3 mg/kg, iv; type: ADME, organism-based, Canis lupus familiaris; design: dose 3 mg/kg, route intravenous; details: in vivo; method in brief: as §3
[13] = AUC in Beagle dog at 3 mg/kg, iv; type: ADME, organism-based, Canis lupus familiaris; design: dose 3 mg/kg, route intravenous; details: plasma; method in brief: as §3
[14] = Oral bioavailability in Beagle dog at 10 mg/kg; type: ADME, organism-based, Canis lupus familiaris; details: in vivo; method in brief: as §3
[15] = Inhibition of Escherichia coli ATPase activity of topoisomerase 4 ParC/ParE subunit assessed as reduction in inorganic phosphate production after 24 hrs by ammonium molybdate/malachite-green based assay
Method in brief: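 Each reaction contained 0.5 nM each of E. coli ParC and ParE, 0.16 mM ATP and 0.005 mg/mL sheared salmon sperm DNA in 20 mM Tris pH 8.0 with 50 mM ammonium acetate, 8.0 mM MgCl₂, 0.5 mM EDTA, 5 mM DTT, 2.5% glycerol and 0.005% Brij-35. Compound dilution series; 24 h at room temperature. Quenched with malachite green; absorbance read at 650 nm. IC50 is the mean of three replicate experiments.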

[16] = Fraction unbound in human plasma at 10 uM after 16 hrs by equilibrium dialysis
[17] = target: Voltage-gated inwardly rectifying potassium channel KCNH2 (Homo sapiens, UniProt Q12809); experiment: Inhibition of human ERG by ionworks HT assay
Sequence of Voltage-gated inwardly rectifying potassium channel KCNH2 (Q12809 whole entry): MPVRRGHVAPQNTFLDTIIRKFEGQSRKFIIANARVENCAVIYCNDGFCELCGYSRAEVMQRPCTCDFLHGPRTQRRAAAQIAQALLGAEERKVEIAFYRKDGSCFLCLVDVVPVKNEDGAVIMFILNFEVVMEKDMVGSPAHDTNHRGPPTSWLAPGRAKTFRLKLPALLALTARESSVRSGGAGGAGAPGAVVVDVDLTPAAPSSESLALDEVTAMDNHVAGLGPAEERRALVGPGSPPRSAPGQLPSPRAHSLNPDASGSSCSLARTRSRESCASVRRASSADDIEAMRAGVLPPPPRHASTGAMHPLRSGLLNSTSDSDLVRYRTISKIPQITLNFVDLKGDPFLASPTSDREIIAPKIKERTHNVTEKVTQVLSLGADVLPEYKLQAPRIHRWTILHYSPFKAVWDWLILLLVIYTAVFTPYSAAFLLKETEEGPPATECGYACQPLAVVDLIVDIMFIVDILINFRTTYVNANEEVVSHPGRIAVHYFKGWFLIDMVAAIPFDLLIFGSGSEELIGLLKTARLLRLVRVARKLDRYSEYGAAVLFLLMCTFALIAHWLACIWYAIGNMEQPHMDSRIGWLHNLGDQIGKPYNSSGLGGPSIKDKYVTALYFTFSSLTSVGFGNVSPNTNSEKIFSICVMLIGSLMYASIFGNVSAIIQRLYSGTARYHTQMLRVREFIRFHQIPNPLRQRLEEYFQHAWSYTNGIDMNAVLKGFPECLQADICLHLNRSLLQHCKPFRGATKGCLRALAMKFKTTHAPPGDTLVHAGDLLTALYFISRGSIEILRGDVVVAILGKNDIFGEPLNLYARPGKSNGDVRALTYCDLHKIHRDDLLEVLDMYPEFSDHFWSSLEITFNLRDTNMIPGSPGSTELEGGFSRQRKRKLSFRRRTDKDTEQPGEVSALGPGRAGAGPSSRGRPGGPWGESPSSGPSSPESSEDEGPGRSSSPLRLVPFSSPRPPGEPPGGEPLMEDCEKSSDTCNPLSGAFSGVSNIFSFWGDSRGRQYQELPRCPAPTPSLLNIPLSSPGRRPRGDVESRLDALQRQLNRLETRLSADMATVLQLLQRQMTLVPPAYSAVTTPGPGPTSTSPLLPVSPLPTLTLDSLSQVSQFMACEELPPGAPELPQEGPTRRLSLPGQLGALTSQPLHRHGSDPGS

Compound	MIC [1] [µg/mL]	MIC [2] [µg/mL]	MIC [3] [µg/mL]	MIC [4] [µg/mL]	logD ([5]; octanol/phosphate buffer)	IC50 [15] [nM]	fraction unbound at 16 h, 10 µM [16]	logD ([5]; octanol/water)	clearance [6] [mL/min/kg]	Vd [7] [L/kg]	half-life [8] [h]	AUC [9] [ng·h/mL]	clearance [10] [mL/min/kg]	Vd [11] [L/kg]	half-life [12] [h]	AUC [13] [ng·h/mL]	bioavailability [14] [%]	IC50 [17] [nM]
N#Cc1ccc2c(c1)N(CCN1CCC(NCc3ccc4c(n3)NC(=O)CO4)CC1)C(=O)CO2	0.5 (≈ 1.08 µM)	0.13 (≈ 0.281 µM)	2 (≈ 4.32 µM)	0.25 (≈ 0.541 µM)	0.24	3.2	–	–	66	23	5.8	640	7.8	61	166	3090	64	–
O=C1COc2ccc(CNC3CCN(CCN4C(=O)COc5ccc(F)cc54)CC3)nc2N1	0.5 (≈ 1.1 µM)	0.25 (≈ 0.549 µM)	3 (≈ 6.59 µM)	0.25 (≈ 0.549 µM)	0.9	–	0.17	–	–	–	–	–	–	–	–	–	–	–
COc1ccc2c(c1)N(CCN1CCC(NCc3ccc4c(n3)NC(=O)CO4)CC1)C(=O)CO2	0.5 (≈ 1.07 µM)	0.13 (≈ 0.278 µM)	4 (≈ 8.56 µM)	0.25 (≈ 0.535 µM)	0.87	5	0.11	–	–	–	–	–	–	–	–	–	–	–
COc1ccc2ncc(F)c(CCN3CCC(NCc4cc5c(cn4)OCCO5)CC3)c2n1	< 0.07	< 0.01	4 (≈ 8.82 µM)	0.13 (≈ 0.287 µM)	1.46	1.3	0.17	–	–	–	–	–	–	–	–	–	–	–
COc1ccc2c(c1)N(CCN1CCC(NCc3cc4c(cn3)OCCO4)CC1)C(=O)CO2	0.25 (≈ 0.55 µM)	0.13 (≈ 0.286 µM)	> 8	1 (≈ 2.2 µM)	1.24	–	0.18	–	–	–	–	–	–	–	–	–	–	13000
O=C1COc2ccccc2N1CCN1CCC(NCc2cc3c(cn2)OCCO3)CC1	4 (≈ 9.42 µM)	2 (≈ 4.71 µM)	> 8	8 (≈ 18.8 µM)	1.04	100	0.26	–	–	–	–	–	–	–	–	–	–	–
COc1ncc2ccc(=O)n(CCN3CCC(NCc4cc5c(cn4)OCCO5)CC3)c2n1	0.25 (≈ 0.552 µM)	0.13 (≈ 0.287 µM)	> 8	2 (≈ 4.42 µM)	0.2	13	0.27	–	–	–	–	–	–	–	–	–	–	206000
COc1ncc2ncc(=O)n(CCN3CCC(NCc4cc5c(cn4)OCCO5)CC3)c2n1	0.25 (≈ 0.551 µM)	0.25 (≈ 0.551 µM)	> 8	2 (≈ 4.41 µM)	0.14	28	0.96	–	–	–	–	–	–	–	–	–	–	81000

Further lines, with some results ahead:

MIC [1] [µg/mL]	MIC [2] [µg/mL]	MIC [3] [µg/mL]	MIC [4] [µg/mL]	logD ([5]; octanol/phosphate buffer)	IC50 [15] [nM]	fraction unbound at 16 h, 10 µM [16]	logD ([5]; octanol/water)	Compound	clearance [6] [mL/min/kg]	Vd [7] [L/kg]	half-life [8] [h]	AUC [9] [ng·h/mL]	clearance [10] [mL/min/kg]	Vd [11] [L/kg]	half-life [12] [h]	AUC [13] [ng·h/mL]	bioavailability [14] [%]	IC50 [17] [nM]
0.03 (≈ 0.0663 µM)	0.02 (≈ 0.0442 µM)	4 (≈ 8.84 µM)	0.25 (≈ 0.552 µM)	0.83	1.5	0.47	–	COc1ccc2ncc(=O)n(CCN3CCC(NCc4cc5c(cn4)OCCO5)CC3)c2n1	–	–	–	–	–	–	–	–	–	–
0.03 (≈ 0.0643 µM)	0.02 (≈ 0.0429 µM)	1 (≈ 2.14 µM)	0.06 (≈ 0.129 µM)	1.78	0.6	0.06	–	COc1ccc2ncc(F)c(CCN3CCC(NCc4ccc5c(n4)NC(=O)CO5)CC3)c2n1	–	–	–	–	–	–	–	–	–	–
> 8	8 (≈ 17 µM)	> 8	> 8	–	–	0.09	–	COc1ccc2c(c1)N(CCN1CCC(NCc3cc4c(cn3)OCCO4)CC1)C(=O)CS2	–	–	–	–	–	–	–	–	–	–
> 8	> 8	> 8	> 8	0.66	780	0.04	–	COc1ccc2c(c1)N(CCN1CCC(NCc3ccc4c(n3)NC(=O)CO4)CC1)C(=O)CC2	–	–	–	–	–	–	–	–	–	29000
0.5 (≈ 1.07 µM)	1 (≈ 2.14 µM)	4 (≈ 8.56 µM)	0.5 (≈ 1.07 µM)	0.5	4.4	0.26	–	COc1ccc2c(c1)N(CCN1CCC(NCc3ccc4c(n3)NC(=O)CO4)CC1)C(=O)OC2	–	–	–	–	–	–	–	–	–	42000
0.06 (≈ 0.133 µM)	0.03 (≈ 0.0666 µM)	> 8	1.5 (≈ 3.33 µM)	1.32	22	0.31	–	COc1ccc2ccc(=O)n(CCN3CCC(NCc4cc5c(cn4)OCCO5)CC3)c2c1	–	–	–	–	–	–	–	–	–	34000
0.03 (≈ 0.0646 µM)	0.02 (≈ 0.0431 µM)	> 8	0.5 (≈ 1.08 µM)	1.72	–	–	–	COc1ccc2c(C)cc(=O)n(CCN3CCC(NCc4cc5c(cn4)OCCO5)CC3)c2c1	–	–	–	–	–	–	–	–	–	23000
1 (≈ 2.15 µM)	2 (≈ 4.3 µM)	> 8	> 8	–	82	–	0.29	COc1ccc2c(C)nc(=O)n(CCN3CCC(NCc4cc5c(cn4)OCCO5)CC3)c2c1	–	–	–	–	–	–	–	–	–	> 33000
0.05 (≈ 0.111 µM)	0.02 (≈ 0.0443 µM)	> 8	0.5 (≈ 1.11 µM)	1.16	2	0.31	–	COc1ccc2ccc(=O)n(CCN3CCC(NCc4cc5c(cn4)OCCO5)CC3)c2n1	–	–	–	–	–	–	–	–	–	40000
1 (≈ 2.21 µM)	1 (≈ 2.21 µM)	> 8	8 (≈ 17.7 µM)	0.68	28	0.17	–	COc1cc2c(ccc(=O)n2CCN2CCC(NCc3cc4c(cn3)OCCO4)CC2)cn1	–	–	–	–	–	–	–	–	–	–
8 (≈ 17.2 µM)	> 8	8 (≈ 17.2 µM)	2 (≈ 4.3 µM)	–	26	–	–	COc1ccc2nnc(=O)n(CCN3CCC(NCc4ccc5c(n4)NC(=O)CO5)CC3)c2c1	–	–	–	–	–	–	–	–	–	–
